# Assay outcomes (PubChem BioAssay)
# This is a sample that favours compounds with a hit; in the whole collection about 3% have one here.
# TAAR1 agonist = human TAAR1 agonism; 360,000 tested, 0.99% active; CHO RD-HGA16 TAAR1, Fluo-8 calcium fluorescence; vehicle wells 0%, saturating PEA agonist 100%; Q96RJ0; AID 624467; activation, % at 3 µM;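 active means activation above the mean activation of all test compounds in the run plus 3 SD, cut at about 38% in these data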
# Target sequence (Q96RJ0 whole entry, looked up): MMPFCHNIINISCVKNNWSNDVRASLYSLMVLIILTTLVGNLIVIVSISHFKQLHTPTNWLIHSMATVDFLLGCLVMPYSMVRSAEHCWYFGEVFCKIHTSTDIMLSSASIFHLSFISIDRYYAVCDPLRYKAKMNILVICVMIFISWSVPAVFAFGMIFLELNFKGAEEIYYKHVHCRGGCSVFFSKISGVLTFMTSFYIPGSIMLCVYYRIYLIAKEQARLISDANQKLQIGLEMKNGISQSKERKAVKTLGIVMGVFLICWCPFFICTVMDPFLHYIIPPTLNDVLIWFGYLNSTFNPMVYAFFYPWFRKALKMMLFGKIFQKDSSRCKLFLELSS
#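 Test system: RD-HGA16 (CHO) cells co-expressing Gα16 and hTAAR1; dosing: one-point dosing at 3 µM (nominal); timing: 17-24 h seeding, 75 min 37 °C dye, 30 min RT; signal: kinetic Fluo-8 calcium fluorescence; read-out basis: % activation relative to PEA EC100 response; controls: DMSO and PEA EC100; replicates: n 1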
# CHRM4 agonist = CHRM4 agonism in calcium assay; CHO-K1 hM4/Gqi5, Fluo-8 calcium fluorescence; vehicle 0%, full acetylcholine response 100%; activation, % at 3 µM; 360,000 tested, 0.14% active; AID 624127;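 active means activation above the run mean over all test wells plus 3 SD, cut at about 32% in these data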;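 further: peak over basal fluorescence ratio per well then scaled between controls; 0% = DMSO wells and 100% = acetylcholine at EC100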
# M4 antag = antagonists of human muscarinic M4 receptor (CHRM4). P08173. CHO-hM4 cells, ACh EC80, Fluo-8 calcium fluorescence. inhibition, % at 3 µM. 360,000 tested, 0.73% active. AID 624125;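 active means inhibition above its plate's cutoff, the mean inhibition of sample wells plus 3 SD, cut at about 27% in these data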;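 further: 0% = acetylcholine EC80 with DMSO and 100% = DMSO without agonist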
# TAAR1 antag = antagonists of human TAAR1 | inhibition, % at 3 µM | AID 624466 | CHO RD-HGA16 TAAR1, Fluo-8 calcium fluorescence, antagonist | 360,000 tested, 1.5% active;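 active means inhibition above a per-plate cutoff, the mean inhibition of test compounds on that plate plus 3 SD, cut at about 49% in these data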;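 further: 0% = DMSO plus EC80 beta-PEA response and 100% = DMSO alone without agonist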
#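 Material: RD-HGA16 CHO cells with stable hTAAR1 and Gα16; Dosing: single nominal final test compound concentration of 3 µM; Schedule: seeding 17-24 h prior, 75-min 37 °C, 30-min RT dye loading; Detection: kinetic Fluo-8 calcium fluorescence measurement; Measure: % inhibition from peak post-agonist over basal fluorescence ratio; Benchmarks: vehicle and agonist controls.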
# M4 PAM = positive allosteric modulators of human muscarinic M4 receptor; P08173; CHO-K1 hM4/Gqi5, Fluo-8 calcium fluorescence, ACh EC20; 0% = ACh EC20, 100% = maximal ACh; activation, % at 3 µM; 360,000 tested, 0.4% active; AID 624126;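 active means activation above its plate's cutoff, the mean activation of sample wells plus 3 SD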
# nonsel antag count = nonselective antagonism, TAAR1 counter-screen; shares compounds with TAAR1 antag; counterscreen cell line, calcium fluorescence, antagonist mode; inhibition, % at 3 µM; AID 651780; 2,400 tested, 77% active; in the data active means inhibition above about 22%;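 further: CHO-Ga16 host cells stimulated with ATP at an EC80 level; 0% = agonist EC80 plus vehicle and 100% = vehicle without agonist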
# TAAR1 antag conf = confirmation of human TAAR1 antagonists; shares compounds with TAAR1 antag; TAAR1-expressing cells, fluorescence antagonist read-out; inhibition, % at 3 µM; 2,400 tested, 40% active; in the data active means inhibition above about 49%;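 further: CHO-Ga16 host cells challenged with agonist PEA near its EC80; 0% = agonist at EC80 plus vehicle and 100% = vehicle with no agonist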
# Ga16 nonsel ag = counter-screen for TAAR1 antagonists: nonselective Ga16 agonists; shares compounds with TAAR1 antag; Ga16-expressing cells, calcium fluorescence, agonist counterscreen; activation, % at 3 µM; 2,400 tested, 18% active; AID 651953; in the data active means activation above about 12%;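 further: 0% = vehicle wells and 100% = saturating stimulus response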
# TAAR1 ag count = counter-screen for human TAAR1 antagonists: TAAR1 agonists; 2,400 tested, 2% active; activation, % at 3 µM; hTAAR1 cell line, fluorescence activation, agonist mode; shares compounds with TAAR1 antag; AID 651955; in the data active means activation above about 37%;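 further: CHO cells stably expressing TAAR1 with calcium dye readout; 0% = DMSO vehicle and 100% = full agonist response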
# An asterisk follows results filed as active; . = not tested or not shown.
SMILES,TAAR1 agonist,CHRM4 agonist,M4 antag,TAAR1 antag,M4 PAM,nonsel antag count,TAAR1 antag conf,Ga16 nonsel ag,TAAR1 ag count
CCCCc1c(-c2ccccc2F)ncn1CCc1ccccc1OC,20.4,4.1,-6.5,60.2*,-5.9,37.9*,72.1*,17.8*,63.1*
CCOc1ccc2nc(NC(=O)CN3CCC(n4nnc5cc(F)ccc54)CC3)sc2c1,13.6,9.8,2.4,68.0*,-14.5,23.4*,42.3,6.3,5.9
COc1ccc2c(c1)c(=O)oc1cc(OC(C(=O)O)c3ccccc3)ccc12 (stereo unspecified),-3.6,-0.7,-6.7,103.9*,-3.5,11.4,-4.8,5.4,4.8
Nc1c(S(=O)(=O)c2cccs2)c2nc3ccccc3nc2n1/N=C/c1cccc(O)c1,10.9,3.5,-3.3,52.2*,-2.9,33.0*,52.1*,7.2,7.3
CCN1C(=O)[C@H]2[C@@H](c3ccc(C(F)(F)F)cc3)N[C@]3(CCCN(CC4CCCCC4)C3=O)[C@H]2C1=O,-2.4,-0.5,-22.6,-7.8,15.2,.,.,.,.
Cc1onc(-c2ccccc2)c1C(=O)NCC1CCN(C(=O)C(=O)c2cccs2)CC1,-0.1,.,.,-10.6,.,.,.,.,.
Cc1ccc(OCC(=O)Nc2cccc(-c3nnc(-c4ccccc4)o3)c2)c(C)c1,15.1,6.0,-3.6,65.9*,-9.5,41.4*,64.0*,6.7,5.0
CN(c1ccccc1)S(=O)(=O)c1ccc(C(=O)NCc2ccc(F)cc2)cc1,15.8,16.7,-1.9,63.9*,-12.0,41.7*,58.3*,12.2*,10.4
C=CC[C@H](CC(=O)NCCO)C(=O)N[C@H](COC(=O)[C@H](CC=C)CC(=O)OC(C)(C)C)Cc1c[nH]c2ccccc12,10.3,10.2,-4.3,49.0*,-5.9,21.3,41.0,6.6,7.9
CCOC(=O)c1[nH]c(C)c(C(=O)OCC(=O)N(Cc2ccccc2)C(C)C)c1C,5.8,8.8,7.1,24.0,-4.0,.,.,.,.
CCN(CC(=O)Nc1ccccc1OC)C(=O)c1cc(-c2ccccc2)nn1-c1ccccc1,2.4,11.5,-1.3,60.6*,-2.9,21.2,32.1,6.9,-0.6
Cc1ccc(C(=O)N(C)Cc2nc3ccccc3c(=O)[nH]2)cc1NC(=O)c1ccco1,0.4,1.9,-10.6,-4.4,3.8,.,.,.,.
O=C(Nc1cccc(S(=O)(=O)N2CCCCCC2)c1)c1cncc(Br)c1,9.9,21.7,-3.8,61.0*,-5.0,37.4*,53.0*,10.5,14.5
CCCCCc1c(-c2cccc(OC)c2)ncn1CCc1ccccc1OC,20.6,2.3,21.3,47.5,-10.5,.,.,.,.
CN1CCc2nc3ccccc3c(C(=O)OCC(=O)N(CCC#N)c3ccccc3)c2C1,17.2,21.5,-9.0,50.8*,-5.9,23.4*,46.5,8.3,9.9
CC(C)CN1CC(=O)N2C(c3ccccc3)c3[nH]c4ccccc4c3C[C@H]2C1=O (stereo partly specified),36.5,28.6,9.8,60.8*,-9.8,23.2*,44.5,12.8*,17.6
CCc1cccc(NC(=O)CCC(=O)N2CCSc3ccccc32)c1,7.7,17.6,-16.2,60.1*,-3.3,20.6,39.6,5.8,10.0
Cc1cc(NC(=O)c2cccc(S(=O)(=O)N3CCCCCC3)c2)no1,9.7,1.9,-5.0,0.9,10.3,.,.,.,.
CC1=NN(c2ccccc2)C(=O)/C1=C\C=C\c1ccccc1,1.2,0.2,4.8,-29.8,1.1,.,.,.,.
CCn1cnc2sc(C(=O)N(Cc3ccc(N(C)C)cc3)Cc3ccco3)c(C)c2c1=O,24.4,9.8,24.6,54.0*,-7.1,22.6*,38.0,7.1,13.6
CCOc1ccc(C(C(=O)NC2CCCC2)N(C(=O)c2snc(C(N)=O)c2N)c2cccc(O)c2)cc1 (stereo unspecified),16.9,18.4,20.0,98.6*,-14.4,37.1*,80.9*,7.8,7.6
Cc1ccc(C)c(N2CCN(C(=O)CCS(=O)(=O)c3ccc4c(c3)NC(=O)CO4)CC2)c1,17.6,29.4,8.5,85.3*,-18.8,43.0*,56.8*,14.7*,13.4
COc1ccc2oc(C(=O)OCC(=O)NC3(C#N)CCCC3)c(C)c2c1,-0.1,3.6,0.1,10.9,1.1,.,.,.,.
O=C1NC(Cc2ccccc2)c2nc3cc(F)ccc3c(=O)n2-c2ccccc21 (stereo unspecified),10.5,.,.,-8.9,.,.,.,.,.
COc1cc(OC)c(OC)cc1CNC(=O)c1cccc(S(=O)(=O)N2CCc3ccccc3C2)c1,12.4,16.6,-5.0,68.0*,-3.2,46.9*,57.1*,13.7*,8.4
SMILES,TAAR1 agonist,CHRM4 agonist,M4 antag,TAAR1 antag,M4 PAM,nonsel antag count,TAAR1 antag conf,Ga16 nonsel ag,TAAR1 ag count
COc1cc(NC(=O)[C@@H](Cc2ccccc2)NC(=O)[C@H]2O[C@@H](n3ccc(=O)[nH]c3=O)[C@H](O)[C@@H]2O)cc(OC)c1OC,0.1,.,.,-4.2,.,.,.,.,.
Cc1cc(C)c(C)c(S(=O)(=O)N2CCN(C(=O)c3cc(=O)[nH]c4ccccc34)CC2)c1C,30.2,27.3,22.8,54.7*,-18.0,34.4*,55.5*,13.3*,13.3
Cc1cc(C(=O)OC(C)C(=O)Nc2nc(-c3ccccc3)cs2)c(C)o1 (stereo unspecified),-2.0,-2.5,-7.3,-3.2,7.1,.,.,.,.
CC1(C(=O)O)CCCN1C(=O)c1ccco1 (stereo unspecified),0.9,0.2,-13.0,-17.8,8.3,.,.,.,.
O=c1c2ccccc2nc(/C=C/c2cccnc2)n1CCc1ccccc1,6.9,8.7,-2.8,59.7*,-8.8,18.7,26.6,3.2,2.0
C[C@H]1CN([C@@H](C)CO)C(=O)c2cc(Br)cnc2O[C@H]1CN(C)Cc1ccccc1C(=O)O,2.1,0.6,-3.9,-8.1,-0.6,.,.,.,.
CCOC(=O)C1=C[C@@H](C(C)C)N(S(=O)(=O)c2ccc([N+](=O)[O-])cc2)[C@H]1c1ccccc1,-1.9,0.7,-13.3,81.7*,6.8,25.5*,45.2,5.1,8.3
O=C(NCCc1ccccc1)C(=O)NCC1OCCN1S(=O)(=O)c1ccc(Br)cc1 (stereo unspecified),26.8,9.3,5.0,-1.5,-7.0,.,.,.,.
NC(=O)c1ccsc1NC(=O)COC(=O)/C=C/c1ccccc1[N+](=O)[O-],21.1,22.8,31.3*,77.8*,-8.5,38.1*,59.5*,14.0*,21.6
